From publication PMC2652250 (Biochemistry, 2008)
Where “and” joins values, the source holds several entries; their conditions need not be identical. Equal values may be shown once.

How the values were obtained:
[1] = target: cNTnC(C35S/C84S)·Ca^2+·cTnI147−163 (Homo sapiens, UniProt P19429+P63316, C35S/C84S); type: binding; conditions: for chemical shift changes on titration (in words): 100 mM stock added to the NMR sample
[2] = Solubility and precipitation in aqueous solution / NMR samples during titration
[3] = target: cNTnC(C35S/C84S)·Ca^2+·cTnI144−163 (Homo sapiens, UniProt P19429+P63316, C35S/C84S); type: binding; conditions: for drug-induced backbone amide chemical shift changes: 1.0 mM cNTnC(C35S/C84S), […] cTnI144−163, Figure 6; for Kd: global fit of HSQC chemical shift changes, pH 6.7, 30 °C; for chemical shift changes on titration (in words): 100 mM stock added to the NMR sample
[4] = target: cTnC·3Ca^2+·cTnI34−71·cTnI128−163; conditions: cited from earlier work
[5] = target: sTnC·4Ca^2+·sTnI1−182·sTnT156−262; conditions: cited from earlier work
skinned muscle fibers = conditions: cited from earlier work
cTnI144−163 = cTnI144−163 (Homo sapiens, UniProt P19429); test: 1D 1H NMR titration of levosimendan into free cTnI144−163 peptide; type: binding; conditions: data not shown
perfused hearts = conditions: cited from earlier work
cTnI147−163 = cTnI147−163 (Homo sapiens, UniProt P19429); test: 1D 1H NMR titration of levosimendan into free cTnI147−163 peptide; type: binding; conditions: data not shown
How it was run: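 Test compound stocks were made fresh in DMSO-d6 for every titration and shielded from light; concentrations were determined gravimetrically. […] 1D 1H spectra were recorded at 500 MHz.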

[6] = target: cTnC·3Ca^2+·cTnI32−79·cTnI128−180; conditions: cited from earlier work
cNTnC(WT)·Ca^2+ = conditions: WT isoform; cited from earlier work
cNTnC(C35S/C84S)·Ca^2+ = cNTnC(C35S/C84S)·Ca^2+ (Homo sapiens, UniProt P63316, C35S/C84S); test: 2D 1H-15N HSQC NMR titration of cNTnC; type: binding

cNTnC(C35S/C84S)·Ca^2+·cTnI144−163, sequence (P19429 145-164, other chains not shown): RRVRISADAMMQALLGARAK

With `CC1CC(=O)NN=C1c1ccc(N)cc1` (stereo not drawn) [AMDP, 6-(4-aminophenyl)-5-methyl-4,5-dihydro-3(2H)-pyridazinone] the Kd [1] was 6500 µM, the “solubility in aqueous solution (in words)” value (shortened to “solubility”) [2] was “highly soluble in aqueous solution” and the “drug-induced backbone amide chemical shift changes” value [3] was at most 20 Hz. For the same compound, the Kd [3] was 1500 µM and ~1500 µM.
In the case of `CC1CC(=O)NN=C1c1ccc(-n2ccnc2)cc1` (stereo not drawn) [CI-930, 4,5-dihydro-6-[4-(1-imidazol-1-yl)phenyl]-5-methyl-4,5-dihydro-3(2H)-pyridazinone], the Kd [1] is reported as 11000 µM, the “drug-induced backbone amide chemical shift changes” value [3] is reported as at most 20 Hz and the Kd [3] is reported as 2650 µM.
With `CC1CC(=O)NN=C1c1ccc(Cl)cc1` (stereo not drawn) [CMDP, 6-(4-chlorophenyl)-5-methyl-4,5-dihydro-3(2H)-pyridazinone] the “drug-induced backbone amide chemical shift changes” value [3] was at most 60 Hz.
For `COc1ccc(C2=NNC(=O)CC2)cc1` [MPDP, 6-(4-methoxyphenyl)-4,5-dihydro-3(2H)-pyridazinone], the “chemical shift changes on titration (in words)” value [1] was “No chemical shift changes were observed” and the “chemical shift changes on titration (in words)” value [3] was “No chemical shift changes were observed”.
For `NCCCCCCNS(=O)(=O)c1cccc2c(Cl)cccc12` [W7, N-(6-aminohexyl)-5-chloro-1-naphthalenesulfonamide], the Kd [4] is listed as about 500 µM.
In the case of `CC(C)(C)CC(C)(C)c1ccc(OCCOCCOCCOCCO)cc1` [anapoe, 2-[2-(2-{2-[4-(1,1,3,3-tetramethylbutyl)phenoxy]ethoxy}ethoxy)ethoxy]ethanol], the Kd [5] is given as about 640 µM.
With `O=C1CCC(c2ccc(-n3ccnc3)cc2)=NN1` [imazodan, 4,5-dihydro-6-[4-(1-imidazol-1-yl)phenyl]-3(2H)-pyridazinone] the “chemical shift changes on titration (in words)” value [1] was “No chemical shift changes were observed” and the “chemical shift changes on titration (in words)” value [3] was “No chemical shift changes were observed”.
For `C[C@@H]1CC(=O)NN=C1c1ccc(NN=C(C#N)C#N)cc1` [levosimendan, (−)-[4-(1,4,5,6-tetrahydro-4-methyl-6-oxo-3-pyridazinyl)phenyl]hydrozonopropanedinitrile], the “concentration of maximal effect” value (skinned muscle fibers) is listed as 10 µM, the “chemical shift change of the peptide in the presence of drug (in words)” value (cTnI144−163) is listed as “no chemical shift change” and the “lowest concentration with multiple effects” value (perfused hearts) is listed as 0.3 µM. For the same compound, the “chemical shift change of the peptide in the presence of drug (in words)” value (cTnI147−163) was “no chemical shift change”, the Kd [6] was at least 200 µM and the “solubility” value [2] was “insoluble in aqueous solution”.
In the case of Ac-RISADAMMQALLGARAK-NH2 [cTnI147−163], the stoichiometry of binding (cNTnC(WT)·Ca^2+) is given as 1/1, the “solubility” value [2] is given as “highly soluble in aqueous solution” and the stoichiometry of binding (cNTnC(C35S/C84S)·Ca^2+; C35S/C84S isoform) is given as 1/1. The “equiv of peptide required to saturate the protein” value (cNTnC(C35S/C84S)·Ca^2+; solid peptide added, pH 6.7) was 3−3.5 equiv.
